Compounds with a hit are over-represented: about 3.9% of the library has one in this group of screens.
CHOP inh – inhibitors of CHOP induction in ER stress response. CHO-K1 CHOP-promoter luciferase, tunicamycin-induced, 15-18 h. inhibition, % at 10 µM. 220,000 compounds, 3.8% hits. AID 2732;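 active = compounds that reduced the stress-induced luciferase reporter signal by more than about 70% of percent inhibition, limit read from the data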;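 also: 0% = tunicamycin plus vehicle and 100% = wells without tunicamycin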
Jurkat NFkB inh – inhibitors of the PMA/ionomycin-induced NF-kB reporter in Jurkat cells | PMA/ionomycin-induced NF-kB luciferase reporter, luminescence | inhibition, % at 4 µM | 330,000 compounds, 0.53% hits | AID 435003; in the data active = inhibition above about 50%
CHOP UPR activ – activators of apoptotic arm of unfolded protein response (CHOP) | CHO-CHOP luciferase reporter, UPR activation, luminescence; percent of tunicamycin response over DMSO baseline | activation, % at 10 µM | 330,000 compounds, 0.34% hits | AID 449763;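 active = at 10 µM dose, activation of 40% or more, normalized to positive control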;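 also: 100% = tunicamycin at 10 µg/mL and 0% = DMSO alone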
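Assay system: CHO-CHOP cells, stable luciferase reporter of PERK-eIF2a-CHOP signalling / Buffer or medium: F12 plus 10% serum / Compound dosing: one dose, 10 µM in 0.5% DMSO / Times: 6 h compound treatment, 37 °C / Technique: luciferase luminescence / Read-out: % reporter activation, DMSO baseline versus tunicamycin full activation / Benchmarks: tunicamycin and DMSO controls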
Gli-Sufu block – blocks Gli-Sufu signaling in a luciferase reporter; inhibition, % at 5 µM; 340,000 compounds, 0.74% hits; Sufu-KO-LIGHT fibroblasts, Gli luciferase reporter luminescence;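 active = inhibition above about 55%, limit read from the data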;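 also: 0% = DMSO-treated cells and 100% = wells with medium but no cells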
697 NFkB inh – lowers PMA/ionomycin-induced NF-kB signal in 697 B cells. 697 B-cell NF-kB luciferase reporter, 16 h. inhibition, % at 4 µM. 330,000 compounds, 0.33% hits; in the data active = inhibition above about 35%
XBP1 UPR activ – activators of adaptive arm of unfolded protein response (XBP1). CHO-XBP1 luciferase reporter, IRE1-XBP1 UPR activation, luminescence; percent of tunicamycin response, DMSO as zero. activation, % at 20 µM. 330,000 compounds, 0.33% hits;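 active = versus positive control, 20 µM dose yields 30% or more activation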;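 also: 100% = tunicamycin at 10 µg/mL and 0% = DMSO only wells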
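Signal: luciferase luminescence; Assay system: CHO-XBP1 luciferase reporter cells; Amount: one thousand reporter cells per well; Dosing: 20 µM single concentration, DMSO 1%; Benchmarks: high control tunicamycin 10 µg/mL final, low control DMSO vehicle only; Schedule: 6 h compound exposure at 37 °C, 5% CO2; Evaluation: percent activation relative to tunicamycin reference.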
Jurkat NFkB conf – lowers PMA/ionomycin-induced NF-kB signal in Jurkat cells; shares compounds with Jurkat NFkB inh; Jurkat NF-kB luciferase, 16 h; inhibition, % at 4 µM; 2,700 compounds, 27% hits; AID 435020;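 active = inhibition reaching about 45% at 4 µM in either replicate, limit read from the data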;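 also: plate controls were PMA/ionomycin stimulated DMSO wells for no effect and unstimulated DMSO wells for full effect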
697 NFkB conf – inhibitors of the PMA/ionomycin-induced NF-kB reporter in 697 B cells, retest | shares compounds with 697 NFkB inh | 2,000 compounds, 35% hits | inhibition, % at 4 µM | 697 B-cell NF-kB luciferase, 16 h; in the data active = inhibition mostly above about 28%, no sharp cut-off; inactive = mostly below about 22%
Gli-Sufu confirm – Gli-SUFU antagonism confirmation, single concentration | Sufu-KO-LIGHT cells, Gli luciferase reporter, luminescence | inhibition, % at 5 µM | AID 602428 | shares compounds with Gli-Sufu block | 2,500 compounds, 40% hits;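 active = mean inhibition at 5 µM reaching about 45%, limit read from the data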;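 also: plate controls were DMSO-treated cells for no effect and wells lacking cells for full effect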
Gli cytotox – cytotoxic in Gli-SUFU antagonist counter-screen; shares compounds with Gli-Sufu block; Sufu-KO-LIGHT cells cytotoxicity, ATP luminescence; cytotoxicity, % at 5 µM; 2,500 compounds, 32% hits; AID 651994;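 active = mean cytotoxicity at 5 µM above about 25%, limit read from the data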;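 also: cells exposed to compound overnight for roughly 16 to 18 hours; plate controls were DMSO wells with cells for no effect and medium without cells for full effect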
Wnt3a counter – Wnt3a reporter inhibition counter-screen | inhibition, % at 6.25 µM | 2,500 compounds, 20% hits | Wnt-LIGHT cells, Wnt3a-driven luciferase reporter, luminescence | shares compounds with Gli-Sufu block;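 active = mean inhibition above about 25%, limit read from the data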
Starred values were filed as active, the others as inactive; . = no result given.

SMILES	CHOP inh	Jurkat NFkB inh	CHOP UPR activ	Gli-Sufu block	697 NFkB inh	XBP1 UPR activ	Jurkat NFkB conf	Gli-Sufu confirm	Gli cytotox	Wnt3a counter	others
O=C(NCCNc1ccnc2cc(Cl)ccc12)c1ccccc1F	.	56*	4	67*	-37	-2	29	50*	17	-22
O=C(Nc1ccc2c(c1)Cc1ccccc1-2)c1ccccc1F	.	-161	3	-85	-323	0	-139	.	.	.	697 NFkB conf=-202
Cc1cc(C)cc(NS(=O)(=O)c2ccc(-c3cnc(C4CC4)o3)cc2)c1	.	56*	-1	55*	-52	8	55*	51*	57*	-14
CN1/C(=C/c2cccc[n+]2C)Sc2ccccc21	.	71*	0	69*	13	4	6	86*	38*	36*
Cc1cc(C(=O)Nc2sc3c(c2C#N)CCCCC3)cs1	26	-186	2	-85	-179	1	-105	.	.	.
Cc1cc(=O)[nH]c2ccc(S(=O)(=O)NC3CCCCC3)cc12	.	-26	0	-17	28	-1	.	.	.	.
CN(Cc1ccccc1)C1=CC(=[N+]2CCCC2)CC(C)(C)C1	21	62*	-1	91*	19	2	59*	88*	27*	48*
CC1(C)CC(N2CCN(c3ccccc3)CC2)=CC(=[N+]2CCCC2)C1	29	57*	0	83*	5	-2	28	86*	35*	38*
CCCNC(=O)CS(=O)Cc1nc(-c2cccc(OC)c2)oc1C (stereo not drawn)	-18	6	2	-4	6	-2	.	.	.	.
Cc1ccc2c(c1)NC(=O)c1cc([N+](=O)[O-])ccc1O2	10	-4	-1	-5	-7	2	.	.	.	.
COc1ccc(-c2cn3ccc4ccccc4c3n2)cc1	24	-196	0	-126	-334	0	-93	.	.	.	697 NFkB conf=-227
O=C(c1ccccc1)n1c(=S)nc2ccccn21	.	-157	-8	-187	-319	-9	-61	.	.	.	697 NFkB conf=-274
O=C(CSc1nnnn1C1CC2CCC1C2)Nc1ccnc2ccccc12 (stereo not drawn)	.	83*	3	83*	95*	-2	71*	85*	35*	6	697 NFkB conf=96*
O=C(CCS(=O)(=O)c1ccc(Cl)cc1)Nc1nc(-c2ccncc2)cs1	.	-14	1	3	-31	-6	.	.	.	.
CC1(C)CC(N2CCCC2)=CC(=[N+]2CCCCCC2)C1	33	57*	-1	83*	71*	2	63*	88*	34*	42*	697 NFkB conf=51*
CC1=CC(C)(C)N(S(=O)(=O)c2ccc(C)cc2)c2cc(C)ccc21	.	50*	1	59*	-95	21	53*	58*	62*	-5
O=C(Nc1ccccc1)c1cccc(N2C(=O)C3C4CC(C(Br)C4Br)C3C2=O)c1 (stereo not drawn)	.	0	3	-6	3	-2	.	.	.	.
COc1cc(C2c3cc4c(cc3C(OC3OC5COC(c6cccs6)OC5C(O)C3O)C3COC(=O)C23)OCO4)cc(OC)c1O (stereo not drawn)	-9	80*	3	82*	-35	-5	94*	81*	72*	57*
COc1ccc2c(c1)N(C)/C(=C/c1cccc[n+]1C)S2	.	61*	-2	80*	-26	-1	11	84*	36*	29*
